# According to ChEMBL document CHEMBL4130346, “New quinoline-arylamidine hybrids: Synthesis, DNA/RNA binding and antitumor activity” (Eur J Med Chem, 2017):
# Calls of active or inactive are those of the source. No cut-off for these calls is given here.
# Tests used:
# [1] = system: Raji; assay: Growth inhibition of human Raji cells after 72 hrs by MTT assay; assay type: functional
# In short: (§1)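 Leukemia cells (1x10^5 cells/cm3) were exposed to compound for 72 h, then MTT (5 mg/cm3) was added for 4 h. Formazan was dissolved with 10% SDS in 0.01 mol dm-3 HCl and absorbance read at 595 nm. Percent growth was taken versus untreated control minus background. GI50 came from a variable-slope fit, as mean ± SD of three independent experiments in triplicate.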
# [2] = Binding affinity to polyA-polyU (unknown origin) by UV-vis spectrophotometric method
# In short: (§2)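 UV-Vis titration at room temperature in Na cacodylate buffer (I = 0.05 mol dm-3, pH 7.0). Portions of ct-DNA or polyA-polyU were added to a fixed compound concentration until saturation, with dilution correction. Polynucleotide was measured as phosphate. Ks and n were obtained by Scatchard analysis, together with the hypochromic change at the absorption maximum.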
# [3] = Binding affinity to polyA-polyU (unknown origin) assessed as change in melting temperature at 0.1 compound to ds-polynucleotide ratio by spectrophotometric method
# In short: (§3)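 Thermal melting of ct-DNA (sonicated, filtered) or polyA-polyU in Na cacodylate buffer, I = 0.05 mol dm-3, pH 7.0, at given r = [compound]/[polynucleotide]; polynucleotide as phosphate concentration. Tm from maximum of first derivative, checked by tangent method. ΔTm = Tm(complex) − Tm(free nucleic acid), average of at least two measurements, error ±0.5 °C.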
# [4] = system: Calf thymus DNA; assay: Binding affinity to calf thymus DNA assessed as hypochromic effect by UV-vis spectrophotometric method; assay type: nucleic-acid assay; conditions: Bos taurus; in short: as §2
# [5] = system: Calf thymus DNA; assay: Binding affinity to calf thymus DNA assessed as change in melting temperature at 0.1 compound to ds-polynucleotide ratio by spectrophotometric method; assay type: nucleic-acid assay; conditions: Bos taurus; in short: as §3
# [6] = Binding affinity to polyA-polyU (unknown origin) assessed as hypochromic effect by UV-vis spectrophotometric method; in short: as §2
# [7] = Induction of polyA-polyU (unknown origin) intercalation at 0.1, 0.3, 0.5, 0.7 compound to ds-polynucleotide ratio by CD-spectrophotometric method
# In short: (§4)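 Induced CD spectra were recorded in 1 cm quartz cuvettes in Na cacodylate buffer (I = 0.05 mol dm-3, pH 7.0) with ct-DNA or polyA-polyU. Compound was added at r = [compound]/[polynucleotide] = 0.1, 0.3, 0.5 and 0.7. The CD signal was followed as a function of r.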
# [8] = system: HeLa; assay: Growth inhibition of human HeLa cells after 72 hrs by MTT assay; assay type: functional
# In short: (§5)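 Adherent cells (2x10^4 cells/cm3) attached overnight, then were exposed to compound for 72 h. Medium was replaced with 5 mg/cm3 MTT, formazan was dissolved in DMSO and absorbance read at 595 nm. Percent growth was taken relative to untreated control minus background. GI50 came from a variable-slope log-inhibitor fit, as mean ± SD of three independent experiments in triplicate.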
# [9] = system: Calf thymus DNA; assay: Binding affinity to calf thymus DNA by UV-vis spectrophotometric method; assay type: nucleic-acid assay; conditions: Bos taurus; in short: as §2
# [10] = Chemical stability in aqueous solution after several weeks; assay type: physicochemical; conditions: buffer
# In short: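 Aqueous compound solutions were monitored for several weeks by UV-Vis absorbance at 220-900 nm. Linearity with concentration was checked up to 3.5 × 10^-5 mol dm-3, and spectra were recorded at 25–90 °C with reproducibility checked on cooling to 25 °C.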
# [11] = system: K562; assay: Growth inhibition of human K562 cells after 72 hrs by MTT assay; assay type: functional; conditions: K562, 72 h; in short: as §1
# [12] = Binding affinity to polyA-polyU (unknown origin) assessed as change in melting temperature at 0.3 compound to ds-polynucleotide ratio by spectrophotometric method; in short: as §3
# [13] = Binding affinity to polyA-polyU (unknown origin) assessed as change in melting temperature at 0.5 compound to ds-polynucleotide ratio by spectrophotometric method; in short: as §3
# [14] = system: Calf thymus DNA; assay: Binding affinity to calf thymus DNA minor groove at 0.1, 0.3, 0.5, 0.7 compound to ds-polynucleotide ratio by CD-spectrophotometric method; assay type: nucleic-acid assay; conditions: Bos taurus; in short: as §4
# [15] = Growth inhibition of MDCK1 cells after 72 hrs by MTT assay; parameters: species or system Canis lupus familiaris; conditions: dog; in short: as §5
# [16] = system: Calf thymus DNA; assay: Binding affinity to calf thymus DNA assessed as change in melting temperature at 0.5 compound to ds-polynucleotide ratio by spectrophotometric method; assay type: nucleic-acid assay; conditions: Bos taurus; in short: as §3
# [17] = system: Calf thymus DNA; assay: Binding affinity to calf thymus DNA assessed as change in melting temperature at 0.3 compound to ds-polynucleotide ratio by spectrophotometric method; assay type: nucleic-acid assay; conditions: Bos taurus; in short: as §3
# [18] = Solubility of the compound in water; assay type: physicochemical
# [19] = system: Caco-2; assay: Growth inhibition of human Caco2 cells after 72 hrs by MTT assay; assay type: functional; conditions: Caco-2, 72 h; in short: as §5
# [20] = system: Calf thymus DNA; assay: Disruption of calf thymus DNA helix at 0.1, 0.3, 0.5, 0.7 compound to ds-polynucleotide ratio by CD-spectrophotometric method; assay type: nucleic-acid assay; conditions: Bos taurus; in short: as §4
SMILES,GI50 [1] [µM],log Ks [2],ΔTm [3] [°C],Activity [4] [%],ΔTm [5] [°C],Activity [6],Activity [7],GI50 [8] [µM],log Ks [9],Stability [10],GI50 [11] [µM],ΔTm [12] [°C],ΔTm [13] [°C],Activity [14],GI50 at 72 h [15] [µM],ΔTm [16] [°C],ΔTm [17] [°C],solubility [18] [µM],GI50 [19] [µM],Activity [20]
CC(C)NC(=N)c1ccc2nc(-c3ccc(Oc4ccnc5cc(Cl)ccc45)cc3)[nH]c2c1.Cl.Cl.Cl,48.2,5.36,-0.44,60,1.07,26.8%,Active,51.3,7.87,Stable,69,1.32,0.43,Active,61.8,2.24,1.75,1000,53.3,
Cl.Cl.N=C(NC1CCCC1)c1ccc2nc(-c3ccc(Oc4ccnc5cc(Cl)ccc45)cc3)[nH]c2c1,41.5,6.31,0.18,36.7,1.41,22.8%,Active,61.9,6.23,Stable,54.6,4.06,6.82,Active,55.5,3.07,2.91,1000,47.4,
Cl.Cl.Cl.N=C(N)c1ccc2nc(-c3ccc(Oc4ccnc5cc(Cl)ccc45)cc3)[nH]c2c1,111,6.43,2.98,79.8,2.07,6.9%,Active,> 100,6.83,Stable,> 100,0.72,0.21,Active,> 100,2.9,2.84,1000,82.9,
CC(C)NC(=N)c1ccc2nc(-c3ccc(OCCNc4ccnc5cc(Cl)ccc45)cc3)[nH]c2c1.Cl.Cl.Cl,19.6,inactive,,23.7,5.83,inactive,,> 100,6.63,Stable,17.2,,,Active,> 100,9.83,9.05,1000,> 100,Active
Cl.Cl.Clc1ccc2c(NCCOc3ccc(C4=NCCCN4)cc3)ccnc2c1,> 100,,,,,,,> 100,,Stable,> 100,,,,> 100,,,1000,> 100,
Cl.Cl.Clc1ccc2c(Oc3ccc(C4=NCCN4)cc3)ccnc2c1,40.8,,1.18,,2.65,,,57.7,,Stable,48.7,2.18,1.49,,56.6,2.73,2.67,1000,64,
Cl.Cl.N=C(NC1CCCC1)c1ccc(OCCNc2ccnc3cc(Cl)ccc23)cc1,96.9,,,,,,,> 100,,Stable,76.9,,,,> 100,,,1000,84.5,
CC(C)NC(=N)c1ccc(OCCNc2ccnc3cc(Cl)ccc23)cc1.Cl.Cl.Cl,> 100,,,,,,,> 100,,Stable,> 100,,,,> 100,,,1000,> 100,
Cl.Cl.Cl.N=C(N)c1ccc(OCCNc2ccnc3cc(Cl)ccc23)cc1,58.9,,,,,,,74,,Stable,49.5,,,,74.4,,,1000,68.6,
Cl.Cl.Cl.Clc1ccc2c(NCCOc3ccc(-c4nc5ccc(C6=NCCCN6)cc5[nH]4)cc3)ccnc2c1,19,inactive,,31,6.33,inactive,,> 100,6.52,Stable,13.3,,,Active,100,10.8,9.76,1000,> 100,Active
Cl.Cl.Clc1ccc2c(NCCOc3ccc(C4=NCCN4)cc3)ccnc2c1,51.5,,,,,,,60.8,,Stable,51.9,,,,78.4,,,1000,50.7,
Cl.Cl.Cl.N=C(N)c1ccc2nc(-c3ccc(OCCNc4ccnc5cc(Cl)ccc45)cc3)[nH]c2c1,29.3,inactive,,17.7,4.84,inactive,,> 100,6.72,Stable,34.7,,,Active,71.6,8.4,8.4,1000,> 100,Active
Cl.Cl.N=C(N)c1ccc(Oc2ccnc3cc(Cl)ccc23)cc1,53,,0,,1.76,,,59.1,,Stable,62.5,-0.16,-0.26,,52.8,2.07,2.17,1000,57.6,
CC(C)CNC(=N)c1ccc(OCCNc2ccnc3cc(Cl)ccc23)cc1.Cl.Cl.Cl,86.2,,,,,,,> 100,,Stable,77.3,,,,> 100,,,1000,92.6,
Cl.Cl.Clc1ccc2c(Oc3ccc(-c4nc5ccc(C6=NCCN6)cc5[nH]4)cc3)ccnc2c1,40.6,,-0.16,68.5,1.6,69.7%,Active,> 100,5.76,Stable,27.6,0.78,1.12,Active,77.1,4.08,3.2,1000,36.8,
Cl.Cl.Clc1ccc2c(Oc3ccc(C4=NCCCN4)cc3)ccnc2c1,50.8,,1.62,,2.08,,,57,,Stable,62,1.22,1.32,,37.5,1.96,1.86,1000,53.3,
CC(C)NC(=N)c1ccc(Oc2ccnc3cc(Cl)ccc23)cc1.Cl.Cl.Cl,51.8,,0.36,,2.01,,,56.6,,Stable,82.9,-0.36,,,57.7,2.28,2.28,1000,47.7,
